Screens (PubChem)
RAD52 inh – blocks human RAD52 DNA annealing; recombinant RAD52 DNA annealing, FRET fluorescence; inhibition, % at 18.7 µM; 360,000 compounds, 0.46% hits; AID 651710;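 active = every replicate showing at least 50% inhibition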
Target sequence (P43351 whole entry, looked up): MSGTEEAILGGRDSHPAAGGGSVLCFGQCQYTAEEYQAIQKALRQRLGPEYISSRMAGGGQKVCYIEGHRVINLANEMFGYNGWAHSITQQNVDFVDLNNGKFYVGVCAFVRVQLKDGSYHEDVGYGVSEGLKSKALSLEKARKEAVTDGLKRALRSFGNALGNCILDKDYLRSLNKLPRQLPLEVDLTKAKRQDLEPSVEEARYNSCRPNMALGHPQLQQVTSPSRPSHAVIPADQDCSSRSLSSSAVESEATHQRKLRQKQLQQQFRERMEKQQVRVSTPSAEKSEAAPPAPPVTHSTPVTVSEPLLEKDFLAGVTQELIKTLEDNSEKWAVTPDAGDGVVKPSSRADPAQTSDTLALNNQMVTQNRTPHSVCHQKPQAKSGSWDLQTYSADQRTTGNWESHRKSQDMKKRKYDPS
RAD54 inh – blocks human RAD54 Holliday junction branch migration | inhibition, % at 10.4 µM | 360,000 compounds, 0.14% hits | AID 602329 | FAM/BHQ fluorescence;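 active = mean normalized replicate activity at least 40 and at least half of replicates scoring 40 or more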;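 note: 0% = median of neutral control wells and 100% = median of positive control wells; inhibitors cause a drop in the FAM fluorescence signal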
FN deposition inh – fibronectin deposition inhibition. AH1F fibroblasts, Alexa488-fibronectin deposition fluorescence, overnight. inhibition, % at 12.6 µM. 350,000 compounds, 0.086% hits;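 active = mean inhibition across replicates of 30% or more, regardless of how many single replicates reach that level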;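 note: positive control wells lacked labelled fibronectin entirely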
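Test system: AH1F fibroblast monolayer depositing Alexa488-labelled fibronectin into matrix. Input: 10000 cells per well. Technique: fluorescence, ex 485 nm, em 525 nm. Buffer or medium: DMEM plus 2% serum, read in PBS. Timing: 1 h cell adhesion before compound, then overnight fibronectin incubation. Compound: single dose, pinned. Read-out basis: inhibition from reduced deposited-fibronectin fluorescence.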
PAX8 reporter – PAX8 transcriptional activity inhibition; RMG-I TPO-luciferase reporter, SteadyGlo, 24 h; inhibition, % at 12.6 µM; 360,000 compounds, 1.2% hits;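 active = mean replicate inhibition at least 60% with every replicate also reaching 60%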;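 note: luciferase light reporting Pax8 driven TPO promoter activity; plate controls were median of neutral control wells for no effect and mitoxantrone controls for full effect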
* = called active by the depositor; i = inactive; . = no result given. Rows were chosen to be rich in hits. Some 1.3% of all compounds tested hit in one or more screens of this group.

SMILES | RAD52 inh | RAD54 inh | FN deposition inh | PAX8 reporter
Cn1c(=O)cc(SCC(=O)NCCCN2CCOCC2)c2ccccc21 | . | -8.0 | . | 14.9
COc1ccccc1-c1ccc2c(c1)O[C@H](CN(C)Cc1ccc3c(c1)OCO3)[C@H](C)CN([C@@H](C)CO)S2(=O)=O | 28.3 | 2.0 | . | 87.8*
CCCCc1nc(S(=O)(=O)c2ccc(Cl)cc2)c(N2CCOCC2)o1 | . | -8.1 | 1.1 | 7.1
CN1[C@@H]2c3ccc(-c4ccccc4)c(=O)n3C[C@H]1[C@H](CO)[C@H]2C(=O)NC1CCCCC1 | -10.2 | 7.0 | . | 10.4
Oc1[nH]c2ccccc2c1N=NC(=S)N1CCOCC1 | . | -7.2 | . | .
Cn1cnc(S(=O)(=O)N[C@H]2CC[C@H](CC(=O)N3CCN(c4ccccc4)CC3)O[C@H]2CO)c1 | -11.6 | 1.3 | 12.1 | 7.8
Cc1ccc(S(=O)(=O)N(C)C[C@H]2Oc3cc(C#Cc4ccncc4)ccc3S(=O)(=O)N([C@@H](C)CO)C[C@@H]2C)cc1 | -82.1 | -9.3 | 4.9 | 102.8*
Cc1ccccc1CNC(=O)C1CCCN(c2nnc(C)c3c(C)n(-c4ccccc4)nc23)C1 (centres undefined) | i | 0.2 | -7.0 | 94.6*
Cc1nc(SCc2nc3c([N+](=O)[O-])cccc3[nH]2)c2oc3ccccc3c2n1 | . | 9.4 | . | .
CCc1ccc(/C=C/C(=O)C2C(=O)c3ccccc3C2=O)cc1 | . | . | -5.9 | .
CC(C)(C)c1ccc(SC2=C[C@@]3(O)CC[C@@H](O)[C@@](Sc4ccc(C(C)(C)C)cc4)(C2=O)[C@H]3O)cc1 | 1.3 | . | -8.1 | 85.0*
C[C@H]1CN([C@@H](C)CO)C(=O)c2cccc(NC(=O)Nc3cccc4ccccc34)c2O[C@H]1CN(C)CC1CC1 | 37.9 | . | -7.8 | 89.6*
Cc1nc(C(=O)NC2CCCCC2)sc1C1(C)CC(c2cccc([N+](=O)[O-])c2)=NO1 (centres undefined) | -4.1 | 5.0 | 26.1 | 6.5
C[C@@H]1CN([C@@H](C)CO)C(=O)Cc2cc(NC(=O)CCC(F)(F)F)ccc2O[C@H]1CN(C)Cc1ccc(Oc2ccccc2)cc1 | 32.6 | -4.3 | 15.0 | 89.9*
CN(C)S(=O)(=O)c1cccc(NC(=O)CCc2nc3sc4c(c3c(=O)[nH]2)CCCC4)c1 | -11.7 | 1.4 | 3.2 | 4.9
O=C(/C=C/c1cccnc1)/C=C/c1cccnc1 | -0.8 | 9.8 | 5.4 | 92.2*
CO[C@@H]1CN(C)C(=O)c2cc(NC(=O)C3CCOCC3)ccc2OC[C@@H](C)N(CC2CCOCC2)C[C@H]1C | -7.3 | 0.9 | -6.7 | -9.4
C[C@H](CO)N1C[C@H](C)[C@H](CN(C)C(=O)Cc2ccccc2)OCCCC[C@H](C)Oc2ccc(NS(=O)(=O)c3ccc(Cl)cc3)cc2C1=O | 4.5 | -7.2 | -14.0 | 67.4*
COc1ccc(COC(=O)C2=C(C)NC(=O)NC2c2ccccc2OC(C)C)cc1 (centres undefined) | -3.7 | -21.4 | -2.9 | 16.4
C[C@@H]1CCCCO[C@H](CN(C)S(=O)(=O)c2ccc(Cl)cc2)[C@@H](C)CN([C@@H](C)CO)C(=O)c2cc(NC(=O)CCC(F)(F)F)ccc2O1 | 9.8 | 4.1 | 2.7 | 93.1*
Cc1c(NC(=O)C(C)OC(=O)c2c3c(nc4ccccc24)CCC3)c(=O)n(-c2ccccc2)n1C (centres undefined) | -8.6 | . | 3.6 | 73.0*
CCCCCCN1C[C@@H](n2cc(-c3ccc(F)cc3)nn2)[C@H](O)C[C@@H]1c1ccc(Cl)cc1 | -8.7 | 7.6 | 16.9 | 89.5*
COc1ccc(NC(=O)Nc2ccc3c(c2)C(=O)N([C@@H](C)CO)C[C@@H](C)[C@@H](CN(C)Cc2ccc(C(F)(F)F)cc2)OCCCC[C@H](C)O3)cc1 | 11.9 | -4.4 | 0.3 | 71.9*
CCNC(=O)C[C@@H]1CC[C@H]2[C@H](COc3ccc(NC(=O)Nc4ccccc4Cl)cc3C(=O)N2C)O1 | -2.4 | 7.8 | -2.0 | 7.4
NC(=O)C(=O)N/N=C1\CCc2ccccc21 | -3.9 | 1.1 | . | 12.0
SMILES | RAD52 inh | RAD54 inh | FN deposition inh | PAX8 reporter
C[C@H](CO)N1C[C@H](C)[C@@H](CN(C)Cc2ccc(-c3ccccc3)cc2)Oc2ccc(NC(=O)NC3CCCCC3)cc2C1=O | 88.6* | 2.4 | . | .
C[C@@H]1CCCCO[C@@H](CN(C)S(=O)(=O)c2ccc(Cl)cc2)[C@H](C)CN([C@H](C)CO)C(=O)c2cc(NS(=O)(=O)c3cccs3)ccc2O1 | 24.2 | -10.6 | -6.1 | 70.4*
CC(C)NC(=O)Nc1cccc2c1O[C@H](CN(C)S(C)(=O)=O)[C@H](C)CN([C@@H](C)CO)C2=O | . | 8.8 | 9.7 | -26.7
COC(=O)c1ccc(N2CCC(C)CC2)c(N)c1 | . | . | -4.2 | .
COc1ccc(CN(C)C[C@@H]2OCCCC[C@@H](C)Oc3ccc(NS(=O)(=O)c4ccc(Cl)cc4)cc3C(=O)N([C@H](C)CO)C[C@H]2C)cc1 | 33.0 | 0.1 | -3.9 | 16.6
C[C@H]1CCCCO[C@@H](CN(C)Cc2ccc(C(F)(F)F)cc2)[C@@H](C)CN([C@@H](C)CO)C(=O)c2cc(NC(=O)Nc3ccc4c(c3)OCO4)ccc2O1 | -4.6 | -8.4 | . | 80.0*
